According to ChEMBL document CHEMBL1131295, “Design of peptidomimetics that inhibit the association of phosphatidylinositol 3-kinase with platelet-derived growth factor-beta receptor and possess cellular activity” (J Med Chem, 1998):
Where a SMILES comes first, the peptide text is derived from it. [ ]: non-standard residue; d: D form. F2Pmp = N[C@@H](Cc1ccc(C(F)(F)P(=O)(O)O)cc1)C(=O)O; Pmp = N[C@@H](Cc1ccc(CP(=O)(O)O)cc1)C(=O)O; pY = N[C@@H](Cc1ccc(OP(=O)(O)O)cc1)C(=O)O; Nle = CCCC[C@H](N)C(=O)O

Test system: not listed separately
Assay: Binding affinity against p85 C-terminal SH2 domain to platelet-derived growth factor receptor beta using [35S]GST as radioligand
Conditions: not given
In short: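 Recombinant [35S]-labelled GST-p85 C-terminal SH2 fusion (E. coli, IPTG 1 mM, trans-35S label) binding to bead-bound Sf9-expressed PDGF-β receptor tyrosine kinase domain, prephosphorylated with 1 mM ATP, 10 mM MnCl2, 5 mM MgCl2.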

Compared with `CCCCN(CCCC)C(=O)[C@@H](C)NC(=O)[C@@H](NC(=O)[C@H](Cc1ccc(OP(=O)(O)O)cc1)NC(C)=O)C(C)C`, `CCCCN(CCCC)C(=O)[C@H](C)NC(=O)[C@@H](NC(=O)[C@H](Cc1ccc(OP(=O)(O)O)cc1)NC(C)=O)C(C)C` is 12-fold higher in IC50: 478 nM for the first, 5700 nM for the second. The first is the more potent here.

`CCCCCN(CCCCC)C(=O)[C@H](C)NC(=O)[C@@H](NC(=O)[C@H](Cc1ccc(C(F)(F)P(=O)(O)O)cc1)NC(C)=O)C(C)C` and `CCCCCCN(CCCCCC)C(=O)[C@H](C)NC(=O)[C@@H](NC(=O)[C@H](Cc1ccc(C(F)(F)P(=O)(O)O)cc1)NC(C)=O)C(C)C` are within 1.5-fold of each other in IC50: 372 nM for the first, 446 nM for the second.

First: CC(=O)N[C@@H](Cc1ccc(OP(=O)(O)O)cc1)C(=O)N[C@H](C(=O)N[C@H](C)C(=O)NCCC1CCCCC1)C(C)C
Second: CC(=O)N[C@@H](Cc1ccc(OP(=O)(O)O)cc1)C(=O)N[C@H](C(=O)N[C@@H](C)C(=O)NCCC1CCCCC1)C(C)C
The IC50 of the first is lower: 19000 nM for the first, > 100000 nM for the second.

Going from `CCCCN(CC(N)=O)C(=O)[C@@H](C)NC(=O)[C@@H](NC(=O)[C@H](Cc1ccc(OP(=O)(O)O)cc1)NC(C)=O)C(C)C` to `CCCCCN(CCCCC)C(=O)[C@@H](C)NC(=O)[C@@H](NC(=O)[C@H](Cc1ccc(OP(=O)(O)O)cc1)NC(C)=O)C(C)C`, the IC50 falls from 2500 nM to 220 nM (11-fold). The second is the more potent here.

Going from `CCCCCNC(=O)[C@H](C)NC(=O)[C@@H](NC(=O)[C@H](Cc1ccc(OP(=O)(O)O)cc1)NC(C)=O)C(C)C` to `CCCCCNC(=O)C(C)NC(=O)[C@@H](NC(=O)[C@H](Cc1ccc(OP(=O)(O)O)cc1)NC(C)=O)C(C)C` (single isomer, unassigned), the IC50 falls from 16100 nM to 4560 nM (3.5-fold).

Compared with `CCCCCCCCN(CCCCCCCC)C(=O)[C@H](C)NC(=O)[C@@H](NC(=O)[C@H](Cc1ccc(OP(=O)(O)O)cc1)NC(C)=O)C(C)C`, `CCCCCCN(CCCCCC)C(=O)[C@@H](C)NC(=O)[C@@H](NC(=O)[C@H](Cc1ccc(OP(=O)(O)O)cc1)NC(C)=O)C(C)C` is 46-fold lower in IC50: 3470 nM for the first, 76 nM for the second. The second is the more potent here.

First: CC(=O)N[C@@H](Cc1ccc(OP(=O)(O)O)cc1)C(=O)N[C@H](C(=O)N[C@@H](C)C(=O)NCCc1ccccc1)C(C)C
Second: CC(=O)N[C@@H](Cc1ccc(OP(=O)(O)O)cc1)C(=O)N[C@H](C(=O)N[C@H](C)C(=O)NCCc1ccccc1)C(C)C
The IC50 of the first is higher: > 100000 nM for the first, 37600 nM for the second.

`CCCCCN(CCCCC)C(=O)[C@H](C)NC(=O)[C@@H](NC(=O)[C@H](Cc1ccc(OP(=O)(O)O)cc1)NC(C)=O)C(C)C` and `CCCCCCN(CCCCCC)C(=O)[C@H](C)NC(=O)[C@@H](NC(=O)[C@H](Cc1ccc(OP(=O)(O)O)cc1)NC(C)=O)C(C)C` are within 1.5-fold of each other in IC50: 3320 nM for the first, 2500 nM for the second.

Going from `CSCC[C@H](NC(=O)[C@@H]1CCCN1C(=O)[C@@H](NC(=O)[C@H](Cc1ccc(C(F)(F)P(=O)(O)O)cc1)NC(C)=O)C(C)C)C(N)=O` (Ac-[F2Pmp]VPM-NH2) to `CSCC[C@H](NC(=O)[C@@H]1CCCN1C(=O)[C@@H](NC(=O)[C@H](Cc1ccc(OP(=O)(O)O)cc1)NC(C)=O)C(C)C)C(N)=O` (Ac-[pY]VPM-NH2), the IC50 falls from 1450 nM to 264 nM (5.5-fold). The second is the more potent here.

`CSCC[C@H](NC(=O)[C@@H]1CCCN1C(=O)[C@@H](NC(=O)[C@H](Cc1ccc(OP(=O)(O)O)cc1)NC(C)=O)C(C)C)C(=O)N[C@@H](CC(C)C)C(N)=O` (Ac-[pY]VPML-NH2) and `CSCC[C@H](NC(=O)[C@@H]1CCCN1C(=O)[C@@H](NC(=O)[C@H](Cc1ccc(OP(=O)(O)O)cc1)NC(C)=O)C(C)C)C(=O)N[C@@H](CC(C)C)C(=O)O` (Ac-[pY]VPML-OH) are within 1.5-fold of each other in IC50: 160 nM for the first, 180 nM for the second.

First: CSCC[C@H](NC(=O)[C@@H]1CCCN1C(=O)[C@@H](NC(=O)[C@@H](N)Cc1ccc(C(F)(F)P(=O)(O)O)cc1)C(C)C)C(=O)N[C@@H](CC(C)C)C(=O)O (H-[F2Pmp]VPML-OH)
Second: CSCC[C@H](NC(=O)[C@@H]1CCCN1C(=O)[C@@H](NC(=O)[C@@H](N)Cc1ccc(CP(=O)(O)O)cc1)C(C)C)C(=O)N[C@@H](CC(C)C)C(=O)O (H-[Pmp]VPML-OH)
The IC50 of the first is 9.2-fold lower: 945 nM for the first, 8700 nM for the second. The first is the more potent here.

`CSCC[C@H](NC(=O)[C@H](CC(=O)O)NC(=O)[C@H](CCSC)NC(=O)[C@@H](N)Cc1ccc(OP(=O)(O)O)cc1)C(=O)N[C@@H](CO)C(=O)O` (H-[pY]MDMS-OH) and `CSCC[C@H](NC(=O)[C@@H]1CCCN1C(=O)[C@@H](NC(=O)[C@@H](N)Cc1ccc(OP(=O)(O)O)cc1)C(C)C)C(=O)N[C@@H](CC(C)C)C(=O)O` (H-[pY]VPML-OH) are within 1.5-fold of each other in IC50: 520 nM for the first, 445 nM for the second.

Compared with `CSCC[C@H](NC(=O)[C@@H]1CCCN1C(=O)[C@@H](NC(=O)[C@@H](N)Cc1ccc(OP(=O)(O)O)cc1)C(C)C)C(N)=O` (H-[pY]VPM-NH2), `CSCC[C@H](NC(=O)[C@@H]1CCCN1C(=O)[C@@H](NC(=O)[C@@H](N)Cc1ccc(OP(=O)(O)O)cc1)C(C)C)C(=O)O` (H-[pY]VPM-OH) is 14-fold higher in IC50: 485 nM for the first, 6850 nM for the second.

Going from `CSCC[C@H](NC(=O)[C@@H]1CCCN1C(=O)[C@@H](NC(=O)[C@@H](N)Cc1ccc(OP(=O)(O)O)cc1)C(C)C)C(=O)N[C@@H](CC(C)C)C(N)=O` (H-[pY]VPML-NH2) to `CCCC[C@H](NC(=O)[C@@H]1CCCN1C(=O)[C@@H](NC(=O)[C@@H](N)Cc1ccc(OP(=O)(O)O)cc1)C(C)C)C(=O)N[C@@H](CC(C)C)C(=O)O` (H-[pY]VP[Nle]L-OH), the IC50 rises from 400 nM to 1360 nM (3.4-fold). The first is the more potent here.

Biological target: Proto-oncogene tyrosine-protein kinase Src (Homo sapiens, UniProt P12931)
Assay: Affinity for SH2 domain of src in Sf9 insect cells
Conditions: not given

Chain of Proto-oncogene tyrosine-protein kinase Src (P12931 2-536 limits assumed): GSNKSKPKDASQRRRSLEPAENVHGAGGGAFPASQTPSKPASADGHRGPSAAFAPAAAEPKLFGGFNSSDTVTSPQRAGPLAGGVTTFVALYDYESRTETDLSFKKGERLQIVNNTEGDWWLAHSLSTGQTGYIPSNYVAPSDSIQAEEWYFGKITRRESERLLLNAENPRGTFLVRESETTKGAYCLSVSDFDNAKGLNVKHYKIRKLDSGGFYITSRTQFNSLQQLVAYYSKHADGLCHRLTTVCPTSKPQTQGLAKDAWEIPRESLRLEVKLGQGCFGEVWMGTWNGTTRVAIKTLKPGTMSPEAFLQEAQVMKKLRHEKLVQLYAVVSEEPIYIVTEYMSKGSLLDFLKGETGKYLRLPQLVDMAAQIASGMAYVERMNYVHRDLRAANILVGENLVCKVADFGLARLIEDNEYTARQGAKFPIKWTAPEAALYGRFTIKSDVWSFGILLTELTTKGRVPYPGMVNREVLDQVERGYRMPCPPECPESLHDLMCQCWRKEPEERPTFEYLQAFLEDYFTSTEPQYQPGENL

Compared with `CSCC[C@H](NC(=O)[C@@H]1CCCN1C(=O)[C@@H](NC(=O)[C@H](Cc1ccc(OP(=O)(O)O)cc1)NC(C)=O)C(C)C)C(=O)N[C@@H](CC(C)C)C(=O)O` (Ac-[pY]VPML-OH), `CSCC[C@H](NC(=O)[C@@H]1CCCN1C(=O)[C@@H](NC(=O)[C@@H](N)Cc1ccc(OP(=O)(O)O)cc1)C(C)C)C(=O)N[C@@H](CC(C)C)C(=O)O` (H-[pY]VPML-OH) is 2.2-fold higher in IC50: 5900 nM for the first, 12700 nM for the second.

For `CCCC[C@H](NC(=O)[C@@H]1CCCN1C(=O)[C@@H](NC(=O)[C@@H](N)Cc1ccc(OP(=O)(O)O)cc1)C(C)C)C(=O)N[C@@H](CC(C)C)C(=O)O` (H-[pY]VP[Nle]L-OH), the IC50 was > 10000 nM.

Biological target: Tyrosine-protein kinase ABL1 (Homo sapiens) (UniProt P00519)
Assay: Affinity for SH2 domain of abl expressed in Sf9 insect cells
Conditions: concentration not given here

Chain of Tyrosine-protein kinase ABL1 (Homo sapiens) (P00519 whole entry, the tested form may be a part): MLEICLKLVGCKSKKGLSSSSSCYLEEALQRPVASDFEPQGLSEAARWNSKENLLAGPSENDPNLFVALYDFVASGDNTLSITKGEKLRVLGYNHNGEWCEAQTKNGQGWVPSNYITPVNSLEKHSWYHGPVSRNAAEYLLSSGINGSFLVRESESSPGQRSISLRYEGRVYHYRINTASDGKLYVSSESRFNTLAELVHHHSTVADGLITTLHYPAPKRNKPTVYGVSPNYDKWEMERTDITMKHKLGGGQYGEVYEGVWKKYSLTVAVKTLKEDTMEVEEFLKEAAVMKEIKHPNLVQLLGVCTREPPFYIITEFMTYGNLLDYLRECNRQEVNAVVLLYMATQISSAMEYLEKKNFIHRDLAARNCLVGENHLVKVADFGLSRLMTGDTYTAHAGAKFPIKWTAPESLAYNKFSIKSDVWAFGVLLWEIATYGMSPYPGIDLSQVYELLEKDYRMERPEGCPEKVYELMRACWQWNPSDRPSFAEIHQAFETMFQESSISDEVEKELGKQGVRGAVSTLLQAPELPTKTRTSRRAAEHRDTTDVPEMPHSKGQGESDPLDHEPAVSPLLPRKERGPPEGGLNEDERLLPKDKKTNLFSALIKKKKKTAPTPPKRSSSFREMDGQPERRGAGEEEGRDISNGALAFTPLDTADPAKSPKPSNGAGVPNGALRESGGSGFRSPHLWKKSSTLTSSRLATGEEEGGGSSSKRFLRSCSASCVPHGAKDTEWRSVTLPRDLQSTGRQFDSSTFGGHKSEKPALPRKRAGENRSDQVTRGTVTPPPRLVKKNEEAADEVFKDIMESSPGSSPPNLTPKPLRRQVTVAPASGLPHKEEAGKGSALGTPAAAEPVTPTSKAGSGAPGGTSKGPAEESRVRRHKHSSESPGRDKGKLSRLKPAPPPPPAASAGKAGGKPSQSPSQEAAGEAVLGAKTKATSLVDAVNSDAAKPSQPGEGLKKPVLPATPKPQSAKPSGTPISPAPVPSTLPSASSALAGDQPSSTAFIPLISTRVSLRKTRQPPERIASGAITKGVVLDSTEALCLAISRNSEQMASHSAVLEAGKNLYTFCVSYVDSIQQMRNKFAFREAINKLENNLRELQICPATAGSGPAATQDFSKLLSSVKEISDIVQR

`CSCC[C@H](NC(=O)[C@@H]1CCCN1C(=O)[C@@H](NC(=O)[C@@H](N)Cc1ccc(OP(=O)(O)O)cc1)C(C)C)C(=O)N[C@@H](CC(C)C)C(=O)O` (H-[pY]VPML-OH) showed an inhibition of 60%.
